Screening data (PubChem)
Rows were chosen to be rich in hits. Some 3.8% of all compounds tested hit in one or more screens of this group.
Kir21 inh: Kir2.1 (mouse) channel inhibition | P35561 | HEK293-Kir2.1, FluxOR thallium flux fluorescence; hits give low values | B-score at 10 µM | 310,000 tested, 0.85% active | AID 1672;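 active means fluorescence ratio B-score at or below minus 3 SD of library scores, with starting-brightness B-score within 2 SD, cut at about -4.2 in these data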;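 further: channel flux triggered by added potassium and thallium sulfate stimulus; B-score of peak minus minimum fluorescence over baseline after thallium stimulus; more negative B-score means stronger Kir2.1 block with less thallium influx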
KCNK3 inh: human KCNK3 channel inhibition, primary screen; O14649; CHO-KCNK3 thallium flux, FluxOR fluorescence; hits give low values; B-score at 10 µM; 340,000 tested, 0.84% active;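 active means B-score under library mean minus 4 SD, starting fluorescence ratio at most library mean plus 5 SD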;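 further: more negative B-score means stronger inhibition of thallium flux through KCNK3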
KCNK9 block: human KCNK9 channel inhibition. B-score at 10 µM. 310,000 tested, 1.2% active. Q9NPC2. HEK293 KCNK9, FluxOR thallium flux fluorescence; hits give low values;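 active means ratio B-score over 3 SD below the library mean, with starting fluorescence within 5 SD of its mean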;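 further: negative B-score means less thallium flux so channel inhibition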
Target sequence (Q9NPC2 whole entry, looked up): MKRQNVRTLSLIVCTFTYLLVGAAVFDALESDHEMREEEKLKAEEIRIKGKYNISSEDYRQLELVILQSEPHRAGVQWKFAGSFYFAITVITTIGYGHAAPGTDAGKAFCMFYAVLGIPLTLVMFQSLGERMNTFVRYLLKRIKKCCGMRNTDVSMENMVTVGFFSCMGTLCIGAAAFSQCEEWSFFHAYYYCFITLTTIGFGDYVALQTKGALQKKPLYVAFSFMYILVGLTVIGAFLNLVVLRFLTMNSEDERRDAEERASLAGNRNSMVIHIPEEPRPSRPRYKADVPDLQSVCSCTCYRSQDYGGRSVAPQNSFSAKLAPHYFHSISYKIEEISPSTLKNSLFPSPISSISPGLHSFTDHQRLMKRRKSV
hERG rescue: hERG (human) protection from proarrhythmic block; Q12809; CHO-hERG, FluxOR thallium flux, dofetilide IC70 present; activation (rescue from dofetilide block), less the hit threshold, % at 10 µM; 310,000 tested, 0.51% active; AID 1511;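 active means activation above the mean of controls blocked by dofetilide plus 5 SD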;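 further: thallium influx through hERG after potassium depolarization seen as dye fluorescence rise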
KCNQ1 inh: blocks the human KCNQ1 potassium channel | CHO-K1 KCNQ1, FluxOR thallium flux fluorescence; hits give high values | B-score at 10 µM | 310,000 tested, 1.3% active;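 active means compounds whose thallium flux B-score, printed positive for inhibition, exceeds three library SD while starting fluorescence stays within three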;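 further: channel opened by potassium depolarization with thallium stimulus after 20 min compound exposure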
KCNQ1 act: potentiates or activates the human KCNQ1 potassium channel; B-score at 10 µM; P51787; AID 2648; CHO-K1 KCNQ1, thallium flux FluxOR fluorescence; hits give high values; 310,000 tested, 0.35% active;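 active means fluorescence ratio B-score, a plate-corrected score, at least three library SD, with initial intensity B-score within 5 SD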
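Material: CHO-K1 cells stably expressing KCNQ1. Medium: assay buffer for compound exposure, DMSO matched across wells. Reagent: K+/Tl+ depolarizing stimulus. Compound dosing: single-concentration screen. Times: 37 °C overnight plating, 90-min dark dye load, 20-min compound pretreatment. Technique: FluxOR Tl+ flux fluorescence.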
Large screens that a line does not name were inactive.

NC(=O)CC(NC(=O)c1ccccc1)c1ccc(N2CCC(Cc3ccccc3)CC2)c([N+](=O)[O-])c1 (configuration not stated)	KCNK9 block -6.85
CSc1nnc(N2C(=O)C(O)=C(C(=O)c3ccco3)C2c2ccc(F)cc2)s1 (configuration not stated)	KCNQ1 inh 10
CC(=O)NS(=O)(=O)c1ccc2sc(C)nc2c1	none
CCCCN1C2=C(C(=O)CCC2)C(c2ccc(Cl)c(Cl)c2)C2=C1c1ccccc1C2=O (configuration not stated)	KCNK3 inh -9.89
Oc1ccc(N=Nc2ccc3c(c2)OCO3)c2ccccc12	KCNQ1 act 9 (no result: KCNK3 inh)
CC1(C)CC(=O)/C(=C(/O)Cc2ccccc2)C(=NCCc2ccccc2)C1	Kir21 inh -4.3
Cc1cccc(C)c1OCC(O)CN1CCc2ccccc2C1 (configuration not stated)	none
O=C(CN1CCN(Cc2ccccc2)CC1)N1CCCCCC1	none
Cc1nnc(SC(C)C(=O)Nc2ccc(Cl)cc2Cl)[nH]c1=O (configuration not stated)	none (no result: Kir21 inh, KCNK9 block, hERG rescue, KCNQ1 inh, KCNQ1 act)
COc1ccccc1NC(=O)C(C)OC(=O)CCC1CCCCC1 (configuration not stated)	KCNK3 inh -8.9
Cc1ccc(CNC(=O)CCS(=O)(=O)c2ccc3nc(C)sc3c2)cc1	none
CCOC(=O)c1cc([N+](=O)[O-])sc1NC(=O)c1ccc(S(=O)(=O)N2CC3(C)CC2CC(C)(C)C3)cc1 (configuration not stated)	KCNQ1 inh 8
Cc1ccc(NC(=O)CN2CCCN(S(=O)(=O)c3ccc(Br)s3)CC2)cc1	none
CC(C)c1nnc(NC(=O)CCS(=O)(=O)c2ccccc2)s1	none
CC(=N/O)/C(C)=N\NC(=O)c1ccccn1	KCNQ1 inh 8
COc1ccc(Br)cc1CN(C)CC(=O)Nc1cccc(S(N)(=O)=O)c1	Kir21 inh -4.58
CC(OC(=O)C1CC1)C(=O)Nc1cc(Cl)cc(Cl)c1 (configuration not stated)	KCNK3 inh -8.7 (no result: Kir21 inh, KCNK9 block, hERG rescue, KCNQ1 inh, KCNQ1 act)
COc1cccc(CN2CCN(Cc3cc4ccccc4[nH]3)CC2CCO)c1 (configuration not stated)	KCNQ1 act 13
CN(CC(=O)NCc1cccs1)CC(=O)Nc1ccc(F)c(F)c1F	none
CCn1c(CSCc2ccc(C)cc2)nnc1SCC(=O)NCc1ccccc1	Kir21 inh -6
COc1ccc(C2=NN(C3=NN=C(N)Cc4ncnn43)C(O)(C(F)(F)F)C2)cc1 (configuration not stated)	none
CC(=O)Cn1nnc2sc3c(c2c1=O)CCC(C(C)(C)C)C3 (configuration not stated)	none
CC(C)(C)n1nc2c(c1NC(=O)c1ccccc1C(F)(F)F)CS(=O)(=O)C2	none
CC(C)NC(=O)CCCc1cn(C)c2ccccc12	none
CCOC(=O)CN1C(c2ccc(O)cc2)Nc2ccc(Br)cc2C1c1ccccc1 (configuration not stated)	KCNK9 block -7.5
CCOC(=O)c1c(NC(=O)CSC2=NN3CCCC(=O)N=C3S2)sc2c1CCCCC2	none
O=S(=O)(/N=C(\Sc1ccc(Cl)cc1)c1ccccc1)c1ccccc1	none
CS(=O)(=O)Nc1nc2n(n1)C(c1ccccc1)C=C(c1ccc(Br)cc1)N2 (configuration not stated)	KCNQ1 inh 12
Cc1ccccc1OCC(=O)Nc1ccccc1N1CCOCC1	Kir21 inh -7.9
CC(=O)N1CCN(CC(O)COc2ccc(S(=O)(=O)N3CCOCC3)cc2)CC1 (configuration not stated)	none (no result: Kir21 inh, KCNK9 block, hERG rescue, KCNQ1 inh, KCNQ1 act)
CC(C)N(C(C)C)S(=O)(=O)c1ccc(NC(=O)c2cnccn2)cc1	none
O=C(NC(=S)N1CCCC(C(F)(F)F)C1)c1ccc(F)cc1 (configuration not stated)	hERG rescue 11, KCNQ1 act 13
O=[N+]([O-])c1ccc2nc(C3CCCCC3)[nH]c2c1	none
CCn1c(/C=C/N(C)c2ccccc2)[n+](CC)c2ccc(Cl)cc21	KCNQ1 inh 13
CC(C)=NOc1nc(NC(=O)NS(=O)(=O)c2ccccc2Cl)nc(N(C)C)n1	none
Cc1cc(C(C)(C)C)cc(C)c1C[n+]1ccc2ccccc2c1	KCNQ1 inh 7
CCN(CC)c1ccc(/C=N/N2CCN(Cc3ccc(Cl)cc3)CC2)c(O)c1	none
